Experimental data from different studies.
Protocols differ between the studies behind these lines.
Target: Dual specificity protein kinase CLK2 (CLK2, Homo sapiens, UniProt P49760)

Cc1nn(C)cc1-c1nc2c(N3CCN(Cc4ccc(Cl)cc4)CC3)c(Cl)cnc2[nH]1
remaining binding (binding; competition with immobilised ligand; 1 µM): 77%

Nc1ncc(-c2nc(N3CCOCC3)nc(N3CCOCC3)n2)c(C(F)F)n1
remaining binding (binding; competition with immobilised ligand; 10 µM): 41%

COc1cc(Nc2ncc(F)c(Nc3ccc4c(n3)NC(=O)C(C)(C)O4)n2)cc(OC)c1OC
inhibition (binding; competition with immobilised ligand; 10 µM): 84%

Cn1cncc1[C@@](O)(COc1ccc(C#N)cc1-c1ccc(OC(F)(F)F)cc1)c1ccc(C#N)cc1
remaining binding (cell-free assay; competition with immobilised ligand; 1 µM): 90%

O=c1[nH]c2ccccc2n1C1CCN(Cc2ccc(-c3[nH]c4cc5ncnc5cc4nc3-c3ccccc3)cc2)CC1
remaining signal (cell-free assay; 0.5 µM): 114%

COc1ncccc1-c1cnn2ccc(N3CCN(C(=O)OC(C)C)CC3)nc12
remaining binding (binding; competition with immobilised ligand; 1 µM): 100%

CC(C)(C)c1cc(C=C(C#N)C#N)cc(Br)c1O
remaining activity (enzyme activity; inhibitor; 0.5 µM): 104%

Cn1cc(-c2cccc(N3CCc4c(sc5c4CC(C)(C)C5)C3=O)c2CO)cc(Nc2ccncn2)c1=O
inhibition (enzyme activity; inhibitor; 1 µM): 4%

N#CC1(c2ccccn2)CCN(Cc2cc(C(=O)O)c(=O)n3ccccc23)CC1
remaining binding (cell-free assay; competition with immobilised ligand; 1 µM): 100%

C#Cc1n[nH]c2c(-c3cn([C@@H](C)c4ccccn4)c(=O)[nH]c3=O)cc(F)cc12
inhibition (enzyme activity; inhibitor; 0.1 µM): 7.4%

Cn1cc(-c2cc(F)cc(N3CCn4c(cc5c4CCCC5)C3=O)c2CO)cc(Nc2ccc(N3CCN(C4COC4)CC3)cn2)c1=O
inhibition (enzyme activity; inhibitor; 0.1 µM): 7%
